Molecules are shown by their SMILES. Bounds are passed on as bounds.

The record followed here is ChEMBL document CHEMBL4265907, “Design, synthesis and pharmacological evaluation of N4,N6-disubstituted pyrimidine-4,6-diamine derivatives as potent EGFR inhibitors in non-small cell lung cancer” (Eur J Med Chem, 2018).

Experiment [1] addresses Epidermal growth factor receptor (Homo sapiens, UniProt P00533, DEL747/DEL747-750). Description: Inhibition of N-terminal GST-tagged human EGFR del 747-750 mutant cytoplasmic domain expressed in baculovirus expression system using FAM-labeled peptide as substrate after 10 mins by mobility shift assay.
The target in experiment [2] is Vascular endothelial growth factor receptor 2 (Homo sapiens) (UniProt P35968). Description: Inhibition of N-terminal GST-tagged human KDR cytoplasmic domain (790 to 1356 residues) expressed in baculovirus expression system at […] using FAM-labeled peptide as substrate after 10 mins by mobility shift assay relative to control. The gist of the method: (§1)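 Caliper mobility-shift kinase assay. Kinase in kinase base buffer was preincubated with compound for 10 min at room temperature. FAM-labelled peptide and ATP at Km were then added, and the reaction ran at 28 °C until quenched with buffer. Screening concentration was 1 µM. Percent inhibition = (max − conversion)/(max − min) × 100, with DMSO as max and a low control as min.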
Chain of Vascular endothelial growth factor receptor 2 (Homo sapiens) (P35968 whole entry, the tested form may be a part): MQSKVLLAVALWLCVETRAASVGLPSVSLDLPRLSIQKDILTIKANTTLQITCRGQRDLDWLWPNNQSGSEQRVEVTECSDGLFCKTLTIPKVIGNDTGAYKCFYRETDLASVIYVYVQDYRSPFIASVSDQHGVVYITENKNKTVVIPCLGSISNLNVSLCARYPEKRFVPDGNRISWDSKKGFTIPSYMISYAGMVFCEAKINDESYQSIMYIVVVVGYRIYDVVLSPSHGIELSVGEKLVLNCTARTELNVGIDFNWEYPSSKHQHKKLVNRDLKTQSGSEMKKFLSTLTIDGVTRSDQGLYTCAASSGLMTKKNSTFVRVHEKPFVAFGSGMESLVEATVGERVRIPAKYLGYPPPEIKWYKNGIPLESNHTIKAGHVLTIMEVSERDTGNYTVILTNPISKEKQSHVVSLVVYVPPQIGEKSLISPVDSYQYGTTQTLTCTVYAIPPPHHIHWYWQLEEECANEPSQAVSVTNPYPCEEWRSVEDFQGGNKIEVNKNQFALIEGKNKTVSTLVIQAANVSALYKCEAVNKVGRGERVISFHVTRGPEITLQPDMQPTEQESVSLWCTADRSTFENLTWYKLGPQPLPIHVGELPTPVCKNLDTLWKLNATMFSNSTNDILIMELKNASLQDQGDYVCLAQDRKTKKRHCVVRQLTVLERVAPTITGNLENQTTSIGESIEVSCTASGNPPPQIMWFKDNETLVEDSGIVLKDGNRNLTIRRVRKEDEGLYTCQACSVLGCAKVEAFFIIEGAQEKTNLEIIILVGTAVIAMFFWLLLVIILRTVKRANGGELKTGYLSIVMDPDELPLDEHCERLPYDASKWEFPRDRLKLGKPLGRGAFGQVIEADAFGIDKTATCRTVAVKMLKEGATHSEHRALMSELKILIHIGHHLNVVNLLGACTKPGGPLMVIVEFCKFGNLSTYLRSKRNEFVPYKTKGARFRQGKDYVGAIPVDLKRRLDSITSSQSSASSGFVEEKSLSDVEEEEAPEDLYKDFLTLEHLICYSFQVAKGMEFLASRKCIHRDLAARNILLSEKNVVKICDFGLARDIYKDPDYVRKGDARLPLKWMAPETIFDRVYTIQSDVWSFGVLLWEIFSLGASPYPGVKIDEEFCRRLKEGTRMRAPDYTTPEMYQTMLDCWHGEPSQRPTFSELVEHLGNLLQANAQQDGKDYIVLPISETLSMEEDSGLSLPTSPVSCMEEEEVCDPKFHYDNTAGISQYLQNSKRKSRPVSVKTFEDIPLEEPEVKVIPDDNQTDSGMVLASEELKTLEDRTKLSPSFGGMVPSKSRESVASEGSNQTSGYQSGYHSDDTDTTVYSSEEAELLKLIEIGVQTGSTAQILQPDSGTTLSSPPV

In experiment [3] the target is Epidermal growth factor receptor (Homo sapiens, UniProt P00533). Description: Inhibition of N-terminal GST-tagged wild type human EGFR cytoplasmic domain (669 to 1210 residues) expressed in baculovirus expression system using FAM-labeled peptide as substrate after 10 mins by mobility shift assay.
Chain of Epidermal growth factor receptor (Homo sapiens, UniProt P00533) (P00533 whole entry, the tested form may be a part): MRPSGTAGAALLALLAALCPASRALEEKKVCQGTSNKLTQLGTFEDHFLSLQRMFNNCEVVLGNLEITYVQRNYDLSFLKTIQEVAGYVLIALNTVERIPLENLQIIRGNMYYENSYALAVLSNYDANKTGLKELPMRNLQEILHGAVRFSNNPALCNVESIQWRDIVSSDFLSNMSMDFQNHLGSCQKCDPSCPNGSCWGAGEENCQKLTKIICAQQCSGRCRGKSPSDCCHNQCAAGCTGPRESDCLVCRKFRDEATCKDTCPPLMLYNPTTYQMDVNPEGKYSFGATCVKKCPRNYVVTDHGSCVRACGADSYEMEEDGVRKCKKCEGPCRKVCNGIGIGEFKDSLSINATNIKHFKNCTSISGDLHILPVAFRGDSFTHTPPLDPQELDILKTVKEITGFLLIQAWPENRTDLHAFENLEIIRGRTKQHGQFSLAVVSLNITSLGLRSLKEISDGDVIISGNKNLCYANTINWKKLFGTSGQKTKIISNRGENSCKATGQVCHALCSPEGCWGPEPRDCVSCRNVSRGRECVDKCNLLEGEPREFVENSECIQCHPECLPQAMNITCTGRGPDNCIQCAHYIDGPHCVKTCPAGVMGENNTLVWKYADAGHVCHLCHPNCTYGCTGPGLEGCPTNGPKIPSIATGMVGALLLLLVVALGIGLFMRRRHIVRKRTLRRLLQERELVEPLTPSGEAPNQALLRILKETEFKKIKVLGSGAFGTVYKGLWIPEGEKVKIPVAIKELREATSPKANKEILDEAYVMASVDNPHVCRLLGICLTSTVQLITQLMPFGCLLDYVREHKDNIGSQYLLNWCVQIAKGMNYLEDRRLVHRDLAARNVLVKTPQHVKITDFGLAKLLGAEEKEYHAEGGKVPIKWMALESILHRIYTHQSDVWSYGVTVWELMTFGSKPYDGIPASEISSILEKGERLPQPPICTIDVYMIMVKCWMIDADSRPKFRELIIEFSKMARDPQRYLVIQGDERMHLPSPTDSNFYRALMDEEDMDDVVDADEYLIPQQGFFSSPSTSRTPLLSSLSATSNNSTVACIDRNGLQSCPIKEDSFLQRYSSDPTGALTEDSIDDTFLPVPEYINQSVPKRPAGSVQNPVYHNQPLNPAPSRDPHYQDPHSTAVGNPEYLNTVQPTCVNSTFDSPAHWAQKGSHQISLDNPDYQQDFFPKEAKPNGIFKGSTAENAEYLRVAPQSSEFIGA
Experiment [4] deals with Fibroblast growth factor receptor 1 (Homo sapiens) (UniProt P11362). Description: Inhibition of N-terminal GST-tagged human FGFR1 cytoplasmic domain (398 to 822 residues) expressed in baculovirus expression system at […] using FAM-labeled peptide as substrate after 10 mins by mobility shift assay relative to control. The gist of the method:
as §1

The subject of a further experiment is PC-9. Description: Antiproliferative activity against human PC9 cells after 72 hrs by MTT assay. Particulars: PC-9, 72 h. In kind it is functional, cell-based. The gist of the method:
(§2)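 Cells seeded at 3000/well in growth medium with 10% FBS and left overnight. Treated in triplicate for 72 h at nine concentrations (0.458 to 30,000 nM), with DMSO-only controls. MTT (5 mg/mL) added for the last 4 h, formazan dissolved in DMSO, absorbance read at 490 nm. IC50 from non-linear sigmoidal dose-response fit.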
On the technique in general: Formazan colour is commonly taken as a measure of viable cells.

Another experiment deals with HCC827. Description: Antiproliferative activity against human HCC827 cells after 72 hrs by MTT assay. In kind it is functional, cell-based. The settings on record: HCC827, 72 h. The essentials: as §2
The test system of a further experiment is A-431. Description: Antiproliferative activity against human A431 cells after 72 hrs by MTT assay. Particulars: A-431, 72 h. The format is functional, cell-based. The gist of the method: as §2
The next experiment deals with NCI-H1975. Description: Antiproliferative activity against human NCI-H1975 cells after 72 hrs by MTT assay. In kind it is functional, cell-based. Particulars: NCI-H1975, 72 h. The gist of the method:
as §2

The next experiment relates to NCI-H3255. Description: Antiproliferative activity against human H3255 cells after 72 hrs by MTT assay. In kind it is functional, cell-based. The settings on record: NCI-H3255, 72 h. The essentials:
as §2

A further experiment concerns BEAS-2B. Description: Cytotoxicity against human BEAS2B cells after 72 hrs by MTT assay. The format is cell-based. The gist of the method: as §2

Chain of Epidermal growth factor receptor (Homo sapiens, UniProt P00533, DEL747/DEL747-750) (P00533 with tags, fused parts or gaps DEL747/DEL747-750 limits assumed): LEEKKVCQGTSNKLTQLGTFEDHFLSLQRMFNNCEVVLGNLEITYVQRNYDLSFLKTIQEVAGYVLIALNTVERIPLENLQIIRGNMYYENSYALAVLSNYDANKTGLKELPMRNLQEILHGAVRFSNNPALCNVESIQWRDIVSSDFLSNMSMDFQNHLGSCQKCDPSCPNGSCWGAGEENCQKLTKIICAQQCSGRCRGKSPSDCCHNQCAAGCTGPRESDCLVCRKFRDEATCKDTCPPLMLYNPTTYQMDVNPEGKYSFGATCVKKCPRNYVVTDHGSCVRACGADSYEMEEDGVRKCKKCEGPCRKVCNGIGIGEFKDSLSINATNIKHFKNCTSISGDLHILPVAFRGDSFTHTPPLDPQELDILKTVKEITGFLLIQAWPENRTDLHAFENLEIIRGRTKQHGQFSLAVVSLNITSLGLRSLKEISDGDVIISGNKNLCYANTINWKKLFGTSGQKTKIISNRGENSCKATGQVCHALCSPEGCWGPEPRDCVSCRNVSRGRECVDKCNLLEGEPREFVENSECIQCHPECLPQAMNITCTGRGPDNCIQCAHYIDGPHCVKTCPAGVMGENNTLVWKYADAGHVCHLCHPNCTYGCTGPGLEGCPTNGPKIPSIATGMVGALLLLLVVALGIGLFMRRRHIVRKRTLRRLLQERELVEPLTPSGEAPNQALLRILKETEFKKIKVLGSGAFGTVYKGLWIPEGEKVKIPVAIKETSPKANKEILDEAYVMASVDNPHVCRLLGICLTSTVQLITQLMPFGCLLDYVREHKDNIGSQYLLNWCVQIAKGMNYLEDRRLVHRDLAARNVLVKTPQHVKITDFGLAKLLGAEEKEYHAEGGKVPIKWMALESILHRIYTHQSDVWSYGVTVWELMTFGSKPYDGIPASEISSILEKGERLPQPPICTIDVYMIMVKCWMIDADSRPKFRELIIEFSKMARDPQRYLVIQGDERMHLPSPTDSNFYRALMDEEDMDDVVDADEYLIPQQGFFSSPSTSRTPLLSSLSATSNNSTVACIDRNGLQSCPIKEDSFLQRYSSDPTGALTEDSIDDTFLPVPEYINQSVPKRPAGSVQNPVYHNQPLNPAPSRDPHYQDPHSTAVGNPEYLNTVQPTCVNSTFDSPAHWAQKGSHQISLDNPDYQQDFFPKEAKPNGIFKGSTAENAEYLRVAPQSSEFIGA

What is called IC50 is the point on the concentration scale where inhibition reaches its midpoint. By inhibition is commonly meant the change of the read-out against control, counted positive when it falls. On to `COc1ccc(OC)c(Nc2cc(Nc3ccc(S(N)(=O)=O)cc3)ncn2)c1`, for which the IC50 in experiment [1] was 467 nM; in experiment [3] it was 779 nM. The inhibition was 26.2% in [2] and -8.2% in [4].
In the case of `O=C(O)CCCC(=O)Nc1cc(Nc2ccc(Cl)cc2)ncn1`, the IC50 in experiment [1] was 944 nM; in [3], over 10000 nM. Also, the inhibition in experiment [2] was 18%; in experiment [4] it was -7.2%.
With `CCOC(=O)CCCC(=O)Nc1cc(Nc2cccc(Cl)c2)ncn1`, the IC50 in the experiment with PC-9 was over 30000 nM; with HCC827, over 30000 nM; in [1], over 10000 nM; in the experiment on A-431, 490 nM; with NCI-H1975, over 30000 nM; in the experiment with NCI-H3255, over 30000 nM. Besides, the IC50 in experiment [3] was found to be 27 nM; in the experiment on BEAS-2B it was 21100 nM. Also, the inhibition in experiment [2] is 16%; in [4] it was 0.5%.
On to `COc1ccc(OC)c(Nc2cc(NC(=O)CCCC(=O)O)ncn2)c1`, for which the IC50 in experiment [1] is over 10000 nM; in experiment [3], 68 nM. For the same compound, the inhibition in [2] is 23.6%; in experiment [4], -3.7%.
For `CCOC(=O)CCC(=O)Nc1cc(Nc2cccc(Br)c2)ncn1` the same measures were 933 nM, over 10000 nM, 5.7% and -7.1%.
Turning to `COc1cccc(Nc2cc(Nc3cccc(Cl)c3)ncn2)c1`, the IC50 in the experiment with PC-9 is 1660 nM; with HCC827 it was 4040 nM; in experiment [1] it was 974 nM; in the experiment on A-431, 15200 nM; in the experiment on NCI-H1975, over 30000 nM; with NCI-H3255 it was over 30000 nM. In addition, the IC50 in [3] was over 10000 nM; in the experiment on BEAS-2B it was 17600 nM. Further, the inhibition in [2] is 19.2%; in experiment [4] it was -3.8%.
For `O=C(O)CCC(=O)Nc1cc(Nc2ccc(Cl)cc2)ncn1`, the IC50 in the experiment with PC-9 came to 790 nM; with HCC827, 3130 nM; in experiment [1], 792 nM; in the experiment with A-431 it was 1900 nM; in the experiment on NCI-H1975, 2730 nM; in the experiment with NCI-H3255 it was 4370 nM. Moreover, the IC50 in experiment [3] was over 10000 nM; in the experiment with BEAS-2B, 19000 nM. Besides, the figures for the inhibition in experiment [2] and in [4] were 15.7% and 5.2%, respectively.
`O=C(Nc1cc(N2CCOCC2)ncn1)c1ccc(F)cc1`: the IC50 in the experiment on PC-9 stood at 870 nM; in the experiment on HCC827, 1960 nM; in [1] it was 63 nM; in the experiment with A-431, 1130 nM; with NCI-H1975 it was 1970 nM; in the experiment with NCI-H3255, 1870 nM. Besides, the IC50 in experiment [3] came out at 131 nM; in the experiment with BEAS-2B, 21000 nM. Also, the inhibition in experiment [2] worked out at 31%; in experiment [4], 8.8%.
For `Clc1ccc(Nc2cc(Nc3cccc(Cl)n3)ncn2)cc1`, the IC50 with PC-9 is 1180 nM; with HCC827, over 30000 nM; in [1], 229 nM; in the experiment on A-431 it was over 30000 nM; in the experiment with NCI-H1975 it was over 30000 nM; in the experiment with NCI-H3255 it was over 30000 nM. Moreover, the IC50 was 324 nM in [3] and 18000 nM in the experiment on BEAS-2B. Also, the inhibition in [2] was 8.5%; in experiment [4], -5.7%.
Consider `COc1cccc(Nc2cc(Nc3ccc(S(N)(=O)=O)cc3)ncn2)c1`, for which the IC50 in experiment [1] is 1230 nM; in experiment [3], over 10000 nM. The inhibition is 12.4% in experiment [2] and -8.8% in [4].
Take `COc1ccc(OC)c(Nc2cc(Nc3ccc(F)cc3)ncn2)c1`: the IC50 was 640 nM in the experiment with PC-9; 1720 nM with HCC827; 208 nM in experiment [1]; over 30000 nM with A-431; over 30000 nM in the experiment on NCI-H1975; over 30000 nM with NCI-H3255. Also, the results for the IC50 (in [3]; with BEAS-2B) were 336 nM and 18000 nM, respectively. Besides, the inhibition in [2] was 12.4%; in experiment [4], -3.1%.
Regarding `COc1ccc(OC)c(Nc2cc(NCCc3cccs3)ncn2)c1`, the figures for the IC50 in experiment [1] and in [3] were 102 nM and 125 nM, respectively. For the same compound, the values for the inhibition in experiment [2] and in experiment [4] were 14.6% and -8.2%, respectively.
For `O=C(O)CCCC(=O)Nc1cc(Nc2cccc(Br)c2)ncn1` the same measures were over 10000 nM, 70 nM, 6.5% and -1.1%.
Regarding `O=C(Nc1cc(Nc2ccc(Cl)cc2)ncn1)c1ccc(F)cc1`, the IC50 in the experiment on PC-9 is 820 nM; with HCC827, over 30000 nM; in experiment [1], 1410 nM; with A-431, over 30000 nM; in the experiment with NCI-H1975, 17600 nM; in the experiment with NCI-H3255 it was over 30000 nM. The IC50 in [3] is over 10000 nM; in the experiment with BEAS-2B, 18600 nM. Further, the inhibition is 9.3% in experiment [2] and 16.3% in experiment [4].
Consider `O=C(O)CCCC(=O)Nc1cc(Nc2ccccc2)ncn1`, for which the IC50 in the experiment on PC-9 came out at 940 nM; with HCC827 it was 2220 nM; in [1], 105 nM; in the experiment with A-431, 1190 nM; in the experiment on NCI-H1975, 1850 nM; with NCI-H3255 it was 2940 nM. Also, the IC50 in experiment [3] was over 10000 nM; in the experiment with BEAS-2B, 17900 nM. Besides, the inhibition in experiment [2] is 4.9%; in experiment [4], -4%.
As for `CCOc1ccc(Nc2cc(NC(=O)c3ccccc3)ncn2)cc1`, the IC50 with PC-9 was 2090 nM; in the experiment with HCC827 it was 7000 nM; in [1], 754 nM; with A-431, 6540 nM; in the experiment on NCI-H1975, 7070 nM; in the experiment with NCI-H3255, 9170 nM. The IC50 in experiment [3] is over 10000 nM; in the experiment on BEAS-2B, 17400 nM. The inhibition in [2] was 11.3%; in [4], -8.8%.
With `CCNc1cc(Nc2cccc(Cl)c2)ncn1`, the figures for the 50% inhibitory concentration (IC50) in [1] and in [3] were over 10000 nM and 170 nM, respectively. Further, the figures for the inhibition in experiment [2] and in experiment [4] were 6.9% and -7.7%, respectively.
For `COc1cc(Nc2cc(Nc3ccc(Cl)cc3)ncn2)cc(OC)c1OC` the same measures were over 10000 nM, 901 nM, 37.1% and 1.2%.
With `COc1ccc(OC)c(Nc2cc(Nc3ccc(N4CCN(C)CC4)cc3)ncn2)c1`, the IC50 is over 30000 nM in the experiment with PC-9; 24300 nM in the experiment with HCC827; over 10000 nM in [1]; over 30000 nM in the experiment with A-431; over 30000 nM with NCI-H1975; over 30000 nM with NCI-H3255. Besides, the IC50 in experiment [3] is 288 nM; in the experiment on BEAS-2B it was 18100 nM. Besides, the inhibition in experiment [2] was found to be 28.5%; in [4] it was 4.7%.
`CCOC(=O)c1ccc(Nc2cc(Nc3cccc(OC)c3)ncn2)cc1`: the IC50 in experiment [1] is 1190 nM; in experiment [3], over 10000 nM. The inhibition was 11.7% in experiment [2] and -9.3% in [4].
In the case of `CCCC(C)OC(=O)CCC(=O)Nc1cc(Nc2cccc(Br)c2)ncn1` (configuration not stated), the results for the inhibition in experiment [2] and in experiment [4] were 14.8% and -4.9%, respectively.
